# Laboratory results as given in ChEMBL document CHEMBL3044956, “Nematicidal and antifungal activities of annonaceous acetogenins from Annona squamosa against various plant pathogens” (J Agric Food Chem, 2011).
# Columns and labels:
# Phytophthora infestans [1] = test: Antifungal activity against Phytophthora infestans assessed as inhibition of radial mycelial growth at 11.11 to 900 ug/ml incubated at 20 degC for 5 to 7 days by poison plate assay; assay type: functional
# Procedure, shortened: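 Poison-plate assay: material in MeOH added 1:100 to V8-agar at 50 °C, 2 mL per well of six-well plates, centre-inoculated with a 5 mm plug from the colony margin. Incubated at 20 °C until control growth reached the edge. Controls were 1% MeOH. Read as % inhibition of radial growth. Two runs, four replicates each. IC50 by probit.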
# Meloidogyne incognita [2] = test: Nematicidal activity against second juvenile stage (J2) of Meloidogyne incognita (root-knot nematode) assessed as mortality incubated in the dark at 28 degC after 2 days by light microscopy (benficial crop Tomato); assay type: functional; details: 48 h
# Procedure, shortened: (§1)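 M. incognita eggs taken from infected tomato roots with hypochlorite and J2s hatched in Baermann funnels at 28 °C. J2s from the first 3 days kept in 0.01% Tween 20 water and used within 24 h. About 100 J2s per well; stock added 1:100 in DMSO or MeOH (≤1%). Plates kept shaking in the dark at 28 °C, scored by microscope at 1, 2 and 3 days. Mortality Abbott-corrected. Two runs, three replicates each.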
# Meloidogyne incognita [3] = test: Nematicidal activity against second juvenile stage (J2) of Meloidogyne incognita (root-knot nematode) assessed as mortality incubated in the dark at 28 degC after 3 days by light microscopy (benficial crop Tomato); assay type: functional; details: 72 h; procedure, shortened: as §1
# [4] = tested on: Bursaphelenchus xylophilus; test: Nematicidal activity against second juvenile stage (J2) of Bursaphelenchus xylophilus assessed as mortality after 2 days by microtiter plate assay method (Beneficial crop Pine); assay type: functional; details: 48 h
# Procedure, shortened: (§2)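 Pine wood nematodes reared on B. cinerea mycelia on PDA for 7 days at 28 °C. J2s collected in 0.01% Triton X-100 water and tested in microtiter plates. Compounds in DMSO or MeOH, solvent ≤1%; solvent-only controls. Concentrations 0.004–1 μg/mL. Mortality Abbott-corrected; LC50 by probit. Two runs, three replicates each.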
# Botrytis cinerea [5] = test: In vivo antifungal activity against Botryotinia fuckeliana infected in tomato seedlings assessed as control of tomato gray mold disease development at 250 ug/ml treated 1 day before spore inoculation measured 3-7 days after inoculation; assay type: functional
# Procedure, shortened: (§3)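 Potted seedlings sprayed to runoff with material dissolved in MeOH and diluted in 0.025% Tween 20 (5% MeOH); controls got the Tween/MeOH solution alone. Inoculated with spores or mycelial suspension 1 day later. Infected leaf or sheath area rated 3–7 days after inoculation; % control = 100(A−B)/A. Randomized complete block design, three replicates, run in duplicate; Tukey HSD.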
# Colletotrichum coccodes [6] = test: In vivo antifungal activity against Colletotrichum coccodes infected red pepper seedlings assessed as control of red pepper anthracnose development at 125 ug/ml treated 1 day before spore inoculation measured 3-7 days after inoculation; assay type: functional; procedure, shortened: as §3
# Phytophthora infestans [7] = test: In vivo antifungal activity against Phytophthora infestans zoospores infected tomato seedlings assessed as control of tomato late blight disease development treated 1 day before spore inoculation measured 3 days after inoculation; assay type: functional, organism-based; procedure, shortened: as §3
# Puccinia recondita [8] = test: In vivo antifungal activity against Puccinia recondita infected wheat seedlings assessed as reduction in wheat leaf rust disease symptoms development at 125 ug/ml treated 1 day before spore inoculation measured 7 days after inoculation; assay type: functional; parameters: scale not given: the % may be the effect or the level left; procedure, shortened: as §3
# Pyricularia oryzae [9] = test: In vivo antifungal activity against Magnaporthe oryzae infected rice seedlings assessed as control of rice blast disease development at 125 ug/ml treated 1 day before spore inoculation measured 3-7 days after inoculation; assay type: functional; procedure, shortened: as §3
# Botrytis cinerea [10] = test: In vivo antifungal activity against Botryotinia fuckeliana infected in tomato seedlings assessed as control of tomato gray mold disease development at 125 ug/ml treated 1 day before spore inoculation measured 3-7 days after inoculation; assay type: functional; procedure, shortened: as §3
# Colletotrichum coccodes [11] = test: In vivo antifungal activity against Colletotrichum coccodes infected red pepper seedlings assessed as control of red pepper anthracnose development at 500 ug/ml treated 1 day before spore inoculation measured 3-7 days after inoculation; assay type: functional; procedure, shortened: as §3
# Botrytis cinerea [12] = test: In vivo antifungal activity against Botryotinia fuckeliana infected in tomato seedlings assessed as control of tomato gray mold disease development at 500 ug/ml treated 1 day before spore inoculation measured 3-7 days after inoculation; assay type: functional; procedure, shortened: as §3
# Puccinia recondita [13] = test: In vivo antifungal activity against Puccinia recondita infected wheat seedlings assessed as reduction in wheat leaf rust disease symptoms development at 250 ug/ml treated 1 day before spore inoculation measured 7 days after inoculation; assay type: functional; parameters: scale not given: the % may be the effect or the level left; procedure, shortened: as §3
# Rhizoctonia solani [14] = test: In vivo antifungal activity against Rhizoctonia solani infected rice seedlings assessed as control of rice sheath blight disease development at 125 ug/ml treated 1 day before spore inoculation measured 3-7 days after inoculation; assay type: functional; procedure, shortened: as §3
# Phytophthora infestans [15] = test: Antifungal activity against Phytophthora infestans assessed as inhibition of sporangium germination incubated at 20 degC for 24 hr by light microscopy; assay type: functional, organism-based
# Procedure, shortened: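 Sporangium germination: compounds serially diluted in MeOH (12500 to 391 μg/mL as stock series), sporangia incubated 24 h at 20 °C. About 100 sporangia per replicate scored for germination by light microscope. Experiment repeated, mean ± SD. IC50 by probit.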
# Rhizoctonia solani [16] = test: In vivo antifungal activity against Rhizoctonia solani infected rice seedlings assessed as control of rice sheath blight disease development at 500 ug/ml treated 1 day before spore inoculation measured 3-7 days after inoculation; assay type: functional; procedure, shortened: as §3
# Blumeria hordei [17] = test: In vivo antifungal activity against Blumeria graminis f. sp. hordei infected barley seedlings assessed as control of barley powdery mildew disease development at 250 ug/ml treated 1 day before spore inoculation measured 3-7 days after inoculation; assay type: functional; procedure, shortened: as §3
# Colletotrichum coccodes [18] = test: In vivo antifungal activity against Colletotrichum coccodes infected red pepper seedlings assessed as control of red pepper anthracnose development at 250 ug/ml treated 1 day before spore inoculation measured 3-7 days after inoculation; assay type: functional; procedure, shortened: as §3
# Pyricularia oryzae [19] = test: In vivo antifungal activity against Magnaporthe oryzae infected rice seedlings assessed as control of rice blast disease development at 250 ug/ml treated 1 day before spore inoculation measured 3-7 days after inoculation; assay type: functional; procedure, shortened: as §3
# [20] = tested on: Bursaphelenchus xylophilus; test: Nematicidal activity against second juvenile stage (J2) of Bursaphelenchus xylophilus assessed as mortality at >0.33 ug/ml after 2 days by microtiter plate assay method (Beneficial crop Pine); assay type: functional; procedure, shortened: as §2
# Meloidogyne incognita [21] = test: Nematicidal activity against second juvenile stage (J2) of Meloidogyne incognita (root-knot nematode) assessed as mortality incubated in the dark at 28 degC after 1 day by light microscopy (benficial crop Tomato); assay type: functional; details: 24 h; procedure, shortened: as §1
# Blumeria hordei [22] = test: In vivo antifungal activity against Blumeria graminis f. sp. hordei infected barley seedlings assessed as control of barley powdery mildew disease development at 125 ug/ml treated 1 day before spore inoculation measured 3-7 days after inoculation; assay type: functional; procedure, shortened: as §3
# Puccinia recondita [23] = test: In vivo antifungal activity against Puccinia recondita infected wheat seedlings assessed as reduction in wheat leaf rust disease symptoms development at 500 ug/ml treated 1 day before spore inoculation measured 7 days after inoculation; assay type: functional; parameters: scale not given: the % may be the effect or the level left; procedure, shortened: as §3
# Rhizoctonia solani [24] = test: In vivo antifungal activity against Rhizoctonia solani infected rice seedlings assessed as control of rice sheath blight disease development at 250 ug/ml treated 1 day before spore inoculation measured 3-7 days after inoculation; assay type: functional; procedure, shortened: as §3
# Phytophthora infestans [25] = test: Antifungal activity against Phytophthora infestans assessed as inhibition of zoospore germination incubated in the dark at 20 degC for 24 hr by light microscopy; assay type: functional, organism-based
# Procedure, shortened: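 Zoospores released by chilling sporangia 1 h at 4 °C, then filtered to remove sporangia. Test solution in MeOH mixed 1:100 with the suspension (1% MeOH control), loaded onto hole-slide glasses and kept humid at 20 °C for 24 h in the dark. Germinated cells counted per hole by light microscope. Experiment repeated, mean ± SD.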
# Blumeria hordei [26] = test: In vivo antifungal activity against Blumeria graminis f. sp. hordei infected barley seedlings assessed as control of barley powdery mildew disease development at 500 ug/ml treated 1 day before spore inoculation measured 3-7 days after inoculation; assay type: functional; procedure, shortened: as §3
# Pyricularia oryzae [27] = test: In vivo antifungal activity against Magnaporthe oryzae infected rice seedlings assessed as control of rice blast disease development at 500 ug/ml treated 1 day before spore inoculation measured 3-7 days after inoculation; assay type: functional; procedure, shortened: as §3
# Colletotrichum coccodes [28] = test: In vivo antifungal activity against Colletotrichum coccodes infected red pepper seedlings assessed as control of red pepper anthracnose development at 10 ug/ml treated 1 day before spore inoculation measured 3-7 days after inoculation; assay type: functional; procedure, shortened: as §3
# Colletotrichum coccodes [29] = test: In vivo antifungal activity against Colletotrichum coccodes infected red pepper seedlings assessed as control of red pepper anthracnose development at 50 ug/ml treated 1 day before spore inoculation measured 3-7 days after inoculation; assay type: functional; procedure, shortened: as §3
# Puccinia recondita [30] = test: In vivo antifungal activity against Puccinia recondita infected wheat seedlings assessed as reduction in wheat leaf rust disease symptoms development at 10 ug/ml treated 1 day before spore inoculation measured 7 days after inoculation; assay type: functional; parameters: scale not given: the % may be the effect or the level left; procedure, shortened: as §3
# Puccinia recondita [31] = test: In vivo antifungal activity against Puccinia recondita infected wheat seedlings assessed as reduction in wheat leaf rust disease symptoms development at 2 ug/ml treated 1 day before spore inoculation measured 7 days after inoculation; assay type: functional; parameters: scale not given: the % may be the effect or the level left; procedure, shortened: as §3
# Pyricularia oryzae [32] = test: In vivo antifungal activity against Magnaporthe oryzae infected rice seedlings assessed as control of rice blast disease development at 50 ug/ml treated 1 day before spore inoculation measured 3-7 days after inoculation; assay type: functional; procedure, shortened: as §3
# Pyricularia oryzae [33] = test: In vivo antifungal activity against Magnaporthe oryzae infected rice seedlings assessed as control of rice blast disease development at 1 ug/ml treated 1 day before spore inoculation measured 3-7 days after inoculation; assay type: functional; procedure, shortened: as §3
structure (smiles),measurement,setting,value
CCCCCC[C@H](O)CCC[C@@H](O)[C@H]1CC[C@H]([C@H]2CC[C@H]([C@H](O)CCCCCCCCCCCCC3=C[C@H](C)OC3=O)O2)O1 (relative stereo) [REL-SQUAMOCIN],growth inhibition (GI),Phytophthora infestans [1],31%
same,LC50,Meloidogyne incognita [2],> 100 µg/mL
same,LC50,Meloidogyne incognita [3],54.9 µg/mL
same,LC50,[4],0.006 µg/mL
same,Activity,Botrytis cinerea [5],0%
same,Activity,Colletotrichum coccodes [6],0%
same,Activity,Phytophthora infestans [7],Dose-dependent effect
same,Activity,Puccinia recondita [8],0%
same,Activity,Pyricularia oryzae [9],0%
same,Activity,Botrytis cinerea [10],0%
same,Activity,Colletotrichum coccodes [11],0%
same,Activity,Botrytis cinerea [12],0%
same,Activity,Puccinia recondita [13],20%
same,Activity,Rhizoctonia solani [14],0%
same,IC50,Phytophthora infestans [15],1.24 µg/mL
same,inhibition,Phytophthora infestans [15],Dose-dependent effect
same,Activity,Rhizoctonia solani [16],0%
same,Activity,Blumeria hordei [17],0%
same,Activity,Colletotrichum coccodes [18],0%
same,Activity,Pyricularia oryzae [19],0%
same,mortality,[20],100%
same,LC50,Meloidogyne incognita [21],> 100 µg/mL
same,Activity,Blumeria hordei [22],0%
same,Activity,Puccinia recondita [23],83.3%
same,Activity,Rhizoctonia solani [24],11.8%
same,IC50,Phytophthora infestans [25],3.05 µg/mL
same,inhibition,Phytophthora infestans [25],Dose-dependent effect
same,Activity,Blumeria hordei [26],0%
same,Activity,Pyricularia oryzae [27],50%
CCCCCCCCCC[C@@H](O)[C@H]1CC[C@H]([C@H]2CC[C@H]([C@H](O)CCCCCCCCCCCCC3=C[C@H](C)OC3=O)O2)O1 [ISODESAACETYLUVARICIN],LC50,[4],0.024 µg/mL
same,mortality,[20],100%
N#Cc1sc2c(=O)c3ccccc3c(=O)c=2sc1C#N [DITHIANON],Activity,Colletotrichum coccodes [28],20%
same,Activity,Colletotrichum coccodes [29],100%
C[Si](Cn1cncn1)(c1ccc(F)cc1)c1ccc(F)cc1 [FLUSILAZOLE],Activity,Puccinia recondita [30],100%
same,Activity,Puccinia recondita [31],78%
CN(CC[C@H](N)CC(=O)N[C@H]1CC[C@H](n2ccc(N)nc2=O)O[C@@H]1C(=O)O)C(=N)N [BLASTADIN S],Activity,Pyricularia oryzae [32],100%
same,Activity,Pyricularia oryzae [33],65.5%
CCCCCCCCCC[C@@H](O)[C@H]1CC[C@H]([C@H]2CC[C@H]([C@H](O)CCCCCCCCCCC3=C[C@H](C)OC3=O)O2)O1 (relative stereo) [REL-SQUAMOCIN-K],LC50,[4],0.039 µg/mL
same,mortality,[20],100%
CCCCCCCCCC[C@H](O)[C@H]1CC[C@H]([C@H]2CC[C@H]([C@H](O)CCCCCCCCCCCCC3=C[C@H](C)OC3=O)O2)O1 [BULLANIN],LC50,[4],0.018 µg/mL
same,mortality,[20],100%
